Legend:
[1] = biological target: T1, RNA-directed RNA polymerase (Hepacivirus hominis, UniProt O39930); assay: Inhibition of HCV 1a NS5B RNA polymerase
[2] = biological target: T1, RNA-directed RNA polymerase; assay: Inhibition of HCV 1b NS5B RNA polymerase; parameters: species or system Hepatitis C virus subtype 1b
Hepatitis C virus [3] = assay: Inhibition of HCV 1b replication in presence of 5% fetal calf serum; format: functional, organism-based, Hepatitis C virus subtype 1b
Outline: (§1)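 Genotype 1b HCV replicon cell culture assay. The medium held 5% fetal calf serum […] and 40% human serum […]. EC50 is the mean of at least two independent determinations, standard deviation ±10%.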

Hepatitis C virus [4] = assay: Inhibition of HCV 1b replication in presence of 40% human serum; format: functional, organism-based, Hepatitis C virus subtype 1b; outline: as §1

T1 sequence (O39930 whole entry): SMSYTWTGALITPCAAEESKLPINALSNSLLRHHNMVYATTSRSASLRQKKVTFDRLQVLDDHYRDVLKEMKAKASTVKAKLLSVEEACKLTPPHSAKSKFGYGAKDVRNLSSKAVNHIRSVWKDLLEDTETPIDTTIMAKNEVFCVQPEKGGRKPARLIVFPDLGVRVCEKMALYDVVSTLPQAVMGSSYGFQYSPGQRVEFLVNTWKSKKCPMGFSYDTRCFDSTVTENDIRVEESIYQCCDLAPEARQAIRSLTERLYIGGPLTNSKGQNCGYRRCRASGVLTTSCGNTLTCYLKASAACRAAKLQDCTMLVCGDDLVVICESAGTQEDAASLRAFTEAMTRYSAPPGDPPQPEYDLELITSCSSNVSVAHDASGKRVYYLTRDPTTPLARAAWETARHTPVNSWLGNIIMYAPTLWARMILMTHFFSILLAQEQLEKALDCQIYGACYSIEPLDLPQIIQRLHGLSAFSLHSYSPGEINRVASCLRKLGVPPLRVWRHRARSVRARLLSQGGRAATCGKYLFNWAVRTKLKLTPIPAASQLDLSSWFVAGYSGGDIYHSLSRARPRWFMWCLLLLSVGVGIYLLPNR

Row | IC50 [1] [nM] | Compound | also measured
1 | 43 | CC(C)CCn1c(=O)c(C2=NS(=O)(=O)c3cc(NS(=O)(=O)Nc4cccc(C(=O)NCC(N)=O)c4)ccc3N2)c(O)c2cccnc21 | –
2 | 9 | CC(C)CCn1c(=O)c(C2=NS(=O)(=O)c3cc(NS(N)(=O)=O)ccc3N2)c(O)c2cccnc21 | IC50 [2]: 2.8 nM; EC50 (Hepatitis C virus [3]): 17 nM
3 | 18 | CC(C)CCn1c(=O)c(C2=Nc3ccc(NS(=O)(=O)Nc4ccc(C(N)=O)cc4)cc3S(=O)(=O)N2)c(O)c2cccnc21 | –
4 | 87 | COCCOC(=O)NS(=O)(=O)Nc1ccc2c(c1)S(=O)(=O)NC(c1c(O)c3cccnc3n(CCC(C)C)c1=O)=N2 | –
5 | 20 | CC(C)CCn1c(=O)c(C2=Nc3ccc(NS(=O)(=O)NCCC(N)=O)cc3S(=O)(=O)N2)c(O)c2cccnc21 | –
6 | 121 | CC(C)CCn1c(=O)c(C2=NS(=O)(=O)c3cc(NS(=O)(=O)N(C)C(=O)OCc4ccccc4)ccc3N2)c(O)c2cccnc21 | –
7 | 18 | CC(C)CCn1c(=O)c(C2=Nc3ccc(NS(=O)(=O)NCCc4ccccc4)cc3S(=O)(=O)N2)c(O)c2cccnc21 | IC50 [2]: 37 nM; EC50 (Hepatitis C virus [3]): 1270 nM
8 | 72 | C#CCOC(=O)NS(=O)(=O)Nc1ccc2c(c1)S(=O)(=O)N=C(c1c(O)c3cccnc3n(CCC(C)C)c1=O)N2 | –
9 | 5.5 | CC(C)CCn1c(=O)c(C2=NS(=O)(=O)c3cc(NS(=O)(=O)NCc4ccccc4)ccc3N2)c(O)c2cccnc21 | IC50 [2]: 44 nM; EC50 (Hepatitis C virus [3]): 398 nM
10 | 2.4 | CC(C)CCn1c(=O)c(C2=NS(=O)(=O)c3cc(NS(C)(=O)=O)ccc3N2)c(O)c2cccnc21 | IC50 [2]: 6 nM
11 | 88 | C=CCOC(=O)NS(=O)(=O)Nc1ccc2c(c1)S(=O)(=O)N=C(c1c(O)c3cccnc3n(CCC(C)C)c1=O)N2 | –
12 | 189 | CC(C)CCn1c(=O)c(C2=Nc3ccc(NS(=O)(=O)NC(=O)OCCCl)cc3S(=O)(=O)N2)c(O)c2cccnc21 | –
13 | 10 | CC(C)CCn1c(=O)c(C2=Nc3ccc(NS(=O)(=O)NCCN)cc3S(=O)(=O)N2)c(O)c2cccnc21 | –
14 | 8.7 | CNS(=O)(=O)Nc1ccc2c(c1)S(=O)(=O)NC(c1c(O)c3ccccc3n(NC3CCC3)c1=O)=N2 | EC50 (Hepatitis C virus [3]): 11 nM; EC50 (Hepatitis C virus [4]): 420 nM
15 | 14 | CNS(=O)(=O)Nc1ccc2c(c1)S(=O)(=O)NC(c1c(O)c3cccnc3n(CCC(C)C)c1=O)=N2 | –
16 | 35 | CC(C)CCn1c(=O)c(C2=Nc3ccc(NS(=O)(=O)NC(=O)OCCC#N)cc3S(=O)(=O)N2)c(O)c2cccnc21 | IC50 [2]: 6.7 nM; EC50 (Hepatitis C virus [3]): 98 nM
17 | 58 | CC(C)CCn1c(=O)c(C2=Nc3ccc(NS(=O)(=O)NC(=O)OCc4ccccc4)cc3S(=O)(=O)N2)c(O)c2cccnc21 | –
18 | 32 | CC(C)CCn1c(=O)c(C2=Nc3ccc(NS(=O)(=O)NC4CCNCC4)cc3S(=O)(=O)N2)c(O)c2cccnc21 | –
19 | 13 | CC(C)CCn1c(=O)c(C2=Nc3ccc(NS(=O)(=O)NCc4cccc([N+](=O)[O-])c4)cc3S(=O)(=O)N2)c(O)c2cccnc21 | –
20 | 27 | CC(C)CCn1c(=O)c(C2=Nc3ccc(NS(=O)(=O)NN4CCCC4)cc3S(=O)(=O)N2)c(O)c2cccnc21 | –

Row | IC50 [1] [nM] | Compound | also measured
21 | 107 | CC(C)CCn1c(=O)c(C2=Nc3ccc(NS(=O)(=O)NCCO)cc3S(=O)(=O)N2)c(O)c2cccnc21 | –
22 | 21 | CC(C)CCn1c(=O)c(C2=Nc3ccc(NS(=O)(=O)NC(=O)OCCN)cc3S(=O)(=O)N2)c(O)c2cccnc21 | –
23 | 15 | COc1cccc(CNS(=O)(=O)Nc2ccc3c(c2)S(=O)(=O)NC(c2c(O)c4cccnc4n(CCC(C)C)c2=O)=N3)c1 | –
24 | 129 | COC(=O)c1ccccc1NS(=O)(=O)Nc1ccc2c(c1)S(=O)(=O)NC(c1c(O)c3cccnc3n(CCC(C)C)c1=O)=N2 | –
25 | 48 | COC(=O)c1ccc(NS(=O)(=O)Nc2ccc3c(c2)S(=O)(=O)N=C(c2c(O)c4cccnc4n(CCC(C)C)c2=O)N3)cc1 | –
26 | 43 | CNC(=O)c1ccc(NS(=O)(=O)Nc2ccc3c(c2)S(=O)(=O)N=C(c2c(O)c4cccnc4n(CCC(C)C)c2=O)N3)cc1 | –
27 | 63 | COC(=O)NS(=O)(=O)Nc1ccc2c(c1)S(=O)(=O)N=C(c1c(O)c3cccnc3n(CCC(C)C)c1=O)N2 | –
28 | 50 | CC(C)CCn1c(=O)c(C2=Nc3ccc(NS(=O)(=O)NC(=O)OCC(=O)O)cc3S(=O)(=O)N2)c(O)c2cccnc21 | –
29 | 43 | CC(C)CCn1c(=O)c(C2=NS(=O)(=O)c3cc(NS(=O)(=O)Nc4cccc(C(N)=O)c4)ccc3N2)c(O)c2cccnc21 | –
30 | 20 | CC(C)CCn1c(=O)c(C2=NS(=O)(=O)c3cc(NS(=O)(=O)Nc4ccc(C(=O)O)cc4)ccc3N2)c(O)c2cccnc21 | –
31 | 39 | CC(C)CCn1c(=O)c(C2=Nc3ccc(NS(=O)(=O)NC4CCCC4)cc3S(=O)(=O)N2)c(O)c2cccnc21 | –
32 | 61 | CCOC(=O)COC(=O)NS(=O)(=O)Nc1ccc2c(c1)S(=O)(=O)NC(c1c(O)c3cccnc3n(CCC(C)C)c1=O)=N2 | –
33 | 5.2 | NS(=O)(=O)Nc1ccc2c(c1)S(=O)(=O)NC(c1c(O)c3ccccc3n(NC3CCC3)c1=O)=N2 | IC50 [2]: 0.4 nM; EC50 (Hepatitis C virus [3]): 3 nM; EC50 (Hepatitis C virus [4]): 81 nM
34 | 96 | CC(C)CCn1c(=O)c(C2=Nc3ccc(NS(=O)(=O)NC(=O)OCCOCc4ccccc4)cc3S(=O)(=O)N2)c(O)c2cccnc21 | –
35 | 115 | CC(C)CCn1c(=O)c(C2=Nc3ccc(NS(=O)(=O)Nc4cccc(C(=O)O)c4)cc3S(=O)(=O)N2)c(O)c2cccnc21 | –
36 | 41 | CC(C)CCn1c(=O)c(C2=Nc3ccc(NS(=O)(=O)Nc4ccccc4)cc3S(=O)(=O)N2)c(O)c2cccnc21 | –
37 | 67 | CC(C)CCn1c(=O)c(C2=Nc3ccc(NS(=O)(=O)NC4CCCCC4)cc3S(=O)(=O)N2)c(O)c2cccnc21 | –
38 | 10 | COc1ccc(CNS(=O)(=O)Nc2ccc3c(c2)S(=O)(=O)N=C(c2c(O)c4cccnc4n(CCC(C)C)c2=O)N3)cc1 | –
39 | 57 | COc1ccccc1CNS(=O)(=O)Nc1ccc2c(c1)S(=O)(=O)NC(c1c(O)c3cccnc3n(CCC(C)C)c1=O)=N2 | –
40 | 132 | CCOC(=O)c1cccc(NS(=O)(=O)Nc2ccc3c(c2)S(=O)(=O)NC(c2c(O)c4cccnc4n(CCC(C)C)c2=O)=N3)c1 | –
